Bioassay records as filed in PubChem BioAssay.
Shown is part of a subset that was picked to be rich in hits.
Lmaj promast: Leishmania major promastigote growth inhibition, primary screen. Leishmania major promastigotes, resazurin fluorescence viability. inhibition, % at 10 µM. 200,000 compounds, 9% hits; in the data active = inhibition above about 50%;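 note: promastigotes grown with compound for 44 hours at 28 °C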
S1P4 ag: S1P4 receptor agonists, primary screen, cell-based; 220,000 compounds, 0.35% hits; AID 1509, 2009; activation, % at 4.98 µM; S1P4-expressing cell line, agonist reporter assay; Sphingosine 1-phosphate receptor 4 (Homo sapiens), O95977; in the data active = activation above about 11%
S1P4 antagonist: S1P4 receptor antagonists, primary screen, cell-based; Sphingosine 1-phosphate receptor 4 (Homo sapiens), O95977; S1P4-expressing cells, antagonist mode, reporter read-out; inhibition, % at 4.98 µM; 220,000 compounds, 0.26% hits; in the data active = inhibition above about 29%
S1P3 antagonist: S1P3 receptor antagonists, primary screen, cell-based; Sphingosine 1-phosphate receptor 3 (Homo sapiens), Q99500; CHO S1P3 NFAT-BLA reporter, FRET fluorescence, antagonist mode; inhibition, % at 4.98 µM; 170,000 compounds, 0.27% hits; AID 485, 2006;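 active = inhibition above the plate cutoff, the mean inhibition of test wells on that plate plus 3 SD, cut at about 28% in these data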;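 note: cells challenged with S1P at its EC80 of 0.8 µM; blue over green emission ratio from cleaved BLA substrate after 4 h stimulation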
MDM2 E3 inh: MDM2-luciferase reporter signal enhancers, primary screen, MDM2 E3 ligase inhibitor project, cell-based, luminescence, 1536-well; AID 1230, 2008; E3 ubiquitin-protein ligase Mdm2 (Homo sapiens), Q00987; signal enhancement, % at 5 µM; cell-based MDM2 ubiquitination luciferase reporter, 2 h; 0 = plate control, 100 = twice control, blank-subtracted; 210,000 compounds, 0.11% hits;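 active = signal enhancement of 30% or more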;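 note: luminescence tracks abundance of the self-degrading MDM2-luciferase fusion protein; higher signal means inhibition of MDM2 E3 ligase activity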
Target sequence (Q00987 whole entry, looked up, the tested form may be a part): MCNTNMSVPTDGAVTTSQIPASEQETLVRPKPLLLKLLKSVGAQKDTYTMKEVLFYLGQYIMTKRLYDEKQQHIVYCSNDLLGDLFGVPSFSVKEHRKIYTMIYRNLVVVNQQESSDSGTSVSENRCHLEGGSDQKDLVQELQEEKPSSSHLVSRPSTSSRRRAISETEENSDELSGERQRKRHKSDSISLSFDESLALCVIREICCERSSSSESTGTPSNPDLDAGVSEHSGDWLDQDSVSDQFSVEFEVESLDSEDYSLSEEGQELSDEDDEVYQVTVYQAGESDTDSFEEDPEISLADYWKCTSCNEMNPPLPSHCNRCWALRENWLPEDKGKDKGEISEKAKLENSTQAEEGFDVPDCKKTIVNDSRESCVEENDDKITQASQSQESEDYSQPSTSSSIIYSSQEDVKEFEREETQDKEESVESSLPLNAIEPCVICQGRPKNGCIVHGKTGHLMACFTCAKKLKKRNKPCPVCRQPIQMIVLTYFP
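System: stable MDM2–luciferase fusion reporter cells / Input: 2000 cells seeded into each well / Schedule: 4 h settle plus 2 h compound, 37 °C / Compound: single-point 5 µM / Buffer or medium: cells held in DMEM / Benchmarks: control and blank well means / Evaluation: percent signal gain over controls, blank-subtracted / Measured by: luciferase luminescence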
A number is an active result; n = inactive; x = no result shown.

SMILES	Lmaj promast	S1P4 ag	S1P4 antagonist	S1P3 antagonist	MDM2 E3 inh
O=C(NCc1cccnc1)C(=O)N/N=C/c1ccccc1[N+](=O)[O-]	n	n	n	n	n
Cc1cc(/C=N/NC(N)=S)c(C)n1-c1ccc(Br)cc1	99	n	n	n	n
C=CCN(c1ccccc1OC)S(=O)(=O)c1cccc(C(=O)OCC(=O)c2c[nH]c3ccccc23)c1	97	n	n	n	x
O=C(CN1C(=O)c2ccccc2S1(=O)=O)NC(Nc1ccccc1F)C(Cl)(Cl)Cl (stereo not given)	n	n	n	n	x
O=C(/C=C/c1ccc(Cl)cc1Cl)N(Cc1ccccc1)C1CCS(=O)(=O)C1 (stereo not given)	84.1	n	n	n	n
c1coc(Cn2nnnc2CN2CCN(C3CCCC3)CC2)c1	74.0	n	n	n	n
COc1ccc(-n2nnnc2SCc2nc3ccccc3s2)cc1	n	n	n	x	n
O=C(NCCCN1CCN(CCCNC(=O)c2ccc(F)cc2)CC1)c1ccc(F)cc1	n	n	n	n	n
Cc1cc(O)c(/C=N/Nc2cccc(Cl)c2)c(=O)o1	94	n	n	x	n
Cc1cc(=O)n2[nH]c(-c3ccc(C(C)(C)C)cc3)cc2n1	100.0	n	n	n	n
COc1ccc(O)c(C(=O)c2cc(C(=O)NCCc3ccccc3)c(=O)n(CCc3ccccc3)c2)c1	77	n	n	n	n
Cc1ccc(NC(=O)c2ccc3nc[nH]c3c2)cc1C	n	n	n	n	n
COC(=O)c1sc2nc(C)nc(SCC(=O)N3CCC(C(=O)O)CC3)c2c1C	n	n	n	n	n
CC(C)CC(NC(=O)c1ccccc1)C(=O)OCC(=O)Nc1ccc(S(N)(=O)=O)cc1 (stereo not given)	n	n	n	n	n
CN(C)C(CNC(=O)CN1C(=O)NC2(CCc3ccccc32)C1=O)c1ccco1 (stereo not given)	n	n	n	n	n
COC(=O)c1ccc(NC(=O)NC2CCCCC2)cc1	52	n	n	n	n
Cc1ccc(S(=O)(=O)N(CC(=O)Nc2ccccc2C(=O)O)c2ccc(Cl)cc2)cc1	n	n	n	n	n
O=S(=O)(c1ccccc1)c1nc(-c2cccs2)oc1NCC1CCCO1 (stereo not given)	86	n	n	n	n
COc1cccc(C(=O)NC(=S)N2CCN(c3ccc(C(F)(F)F)cc3[N+](=O)[O-])CC2)c1	51	n	n	n	n
Cc1cc(OCCN2CCOCC2)ccc1[N+](=O)[O-]	n	n	n	n	n
O=[N+]([O-])c1ccccc1Nc1c2ccccc2nc2ccccc12	n	n	n	n	n
O=C(O)C/C=C(/NC(=O)OCc1ccccc1)C(=O)OCc1ccccc1	n	n	n	n	n
CC(NC(=O)CC(c1ccccc1)c1cc(Cl)ccc1O)c1ccccc1 (stereo not given)	98.2	n	n	n	n
CCOC(=O)c1cnn(-c2ccc([N+](=O)[O-])cc2)c1N	x	n	n	n	n
CCOC(=O)N/N=C(/C)c1ccc([N+](=O)[O-])o1	96.1	n	n	x	n
SMILES	Lmaj promast	S1P4 ag	S1P4 antagonist	S1P3 antagonist	MDM2 E3 inh
CCNC(=S)N1CCN(S(=O)(=O)c2cccc(C(F)(F)F)c2)CC1	n	n	n	n	x
Cc1nnc(SCc2nc3ccccc3s2)n1-c1ccccc1	n	n	n	n	n
O=C1N(Cc2cccc(Cl)c2)C[C@@H]2C[C@@H](c3cccc4cccnc34)N3CCC[C@@]123	n	n	n	n	n
N#C/C(=C(/O)CO/N=C/c1ccccc1Cl)c1nc2ccccc2[nH]1	x	n	n	n	n
CCOC(=O)C1=C(C)NC(C)=C(C(=O)OCC)C1/C=C/c1ccccc1	n	n	n	x	n
c1ccc(Nc2nc3ccccc3[nH]2)nc1	100	n	n	n	n
CCN(CCCNC(=O)CCCOc1cc(=O)n(C)c2ccccc12)Cc1ccccc1	86	n	n	n	n
Cc1ccc(C)c(N=Nc2ccc(O)c3ncccc23)c1	100	n	n	n	n
CN(C)C(=O)NC(O)C(Cl)Cl (stereo not given)	n	n	n	x	n
O=C(NCc1ccc2c(c1)OCO2)C1CCN(c2ccc(S(=O)(=O)N3CCCC3)cc2)CC1	97	n	n	x	n
CCOC(=O)N1CCN(Cc2ccccc2Cl)CC1	n	n	n	n	n
O=C(/C=C/c1ccc(Cl)cc1Cl)NCCN1CCOCC1	71.0	n	n	x	n
Cc1oc(-c2cccc(F)c2)nc1CN(Cc1ccccc1)C[C@@H]1CCC(=O)N1	59	n	n	n	n
CCCC(C)C(=O)Nc1nc(C)c(-c2csc(Nc3ccccc3OC)n2)s1 (stereo not given)	96	n	n	x	n
NC(=O)Cn1c(S(=O)(=O)Cc2ccccc2)nc2ccccc21	n	n	n	n	x
Cc1cc(C(=O)c2ccccc2)c(NC(=O)CCl)s1	100	n	n	n	n
Cc1ccc(NC(=O)CCC(=O)NNC(=O)c2ccco2)c(C)c1	n	n	n	x	n
Oc1cccc2ccc[n+](CC(O)Cn3c4ccccc4c4ccccc43)c12 (stereo not given)	90.7	n	n	n	n
Cc1ccc(S(=O)(=O)/C(C#N)=C/c2c(N3CC(C)OC(C)C3)nc3c(C)cccn3c2=O)cc1 (stereo not given)	97	n	n	x	n
Cc1ccc(S(=O)(=O)N(CC(=O)N2CCC(C)CC2)Cc2ccccc2F)cc1	82	n	n	x	n
COc1cc(-c2nc3ccccn3c2/N=C/c2cc(OC)c(O)cc2Cl)ccc1O	n	n	n	n	n
CCCCNc1nc(=S)[nH]c2cc(OC)c(OC)cc12	n	n	n	x	n
CCCN(C(=O)CSc1cc(-c2ccccc2)c2ccc(OC)cc2n1)C1CCS(=O)(=O)C1 (stereo not given)	n	n	n	n	n
CSc1ccc(/C=C(/NC(=O)c2ccc(C)cc2)C(=O)Nc2cccc(C)c2)cc1	63.2	n	n	n	n
Cc1cccnc1NCc1ccc(O)c2ncccc12	58	n	n	n	n
SMILES	Lmaj promast	S1P4 ag	S1P4 antagonist	S1P3 antagonist	MDM2 E3 inh
COc1ccc(CC(=O)NNC(=O)c2nn(Cc3ccccc3)c(=O)c3ccccc23)cc1OC	x	n	n	n	n
Cc1ccc(N2CC(C(=O)Nc3nnc(SCC(=O)Nc4cc(C)on4)s3)CC2=O)cc1 (stereo not given)	60	n	n	n	n
Cc1ccc(O)c(C(=O)c2cc(C(=O)NCCc3ccccc3)c(=O)n(CCc3ccccc3)c2)c1	99	n	n	n	n
COc1ccccc1NC(=O)Cn1cnc2c(nnn2-c2ccc(C)cc2)c1=O	n	n	n	n	n
O=C(c1cccs1)N1CCC(N2CCN(c3ccccc3)CC2)CC1	86.0	n	n	x	n
CCOC(=O)C1=C(c2ccccc2)Nc2nc(C)nn2C1c1cccc(OC)c1OC (stereo not given)	n	n	n	n	n
Cc1ccccc1CN1CCN(Cc2ccccc2C(F)(F)F)CC1	n	n	n	x	n
